From ChEMBL document CHEMBL4373701, “Semisynthetic Derivatives of Fradcarbazole A and Their Cytotoxicity against Acute Myeloid Leukemia Cell Lines” (J Nat Prod, 2019)
Active and inactive are the calls of the source. The rule behind the calls is not given here.

Tests used:
HL-60 = experiment: Antiproliferative activity against human HL60 cells measured after 72 hrs by Celltiter-Glo assay; type: functional, cell-based; settings: HL-60, 72 h
MV4-11 [1] = experiment: Antiproliferative activity against human MV4-11 cells measured after 72 hrs by Celltiter-Glo assay; type: functional, cell-based; settings: MV4-11, 72 h
K562 = experiment: Antiproliferative activity against human K562 cells measured after 72 hrs by Celltiter-Glo assay; type: functional, cell-based; settings: K562, 72 h
PBMC = experiment: Cytotoxicity against human PBMC cells measured after 72 hrs by Celltiter-Glo assay; type: ADME, cell-based
MV4-11 [2] = experiment: Induction of apoptosis in human MV4-11 cells assessed as decrease in FLT3 expression after 24 hrs by Western blot analysis; type: functional, cell-based
Procedure, shortened: (§1)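 MV4-11 cells (RPMI-1640, 10% FBS, 37 °C, 5% CO2) exposed 24 h to 0.15, 0.3 or 0.6 μM. Lysed in RIPA buffer, protein measured by BCA, 40 μg run on SDS-PAGE and blotted to nitrocellulose. Primary antibodies overnight at 4 °C, HRP anti-rabbit IgG secondary 1 h at rt. Bands detected by ECL.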

MV4-11 [3] = experiment: Induction of apoptosis in human MV4-11 cells assessed as decrease in phosphorylated-FLT3 expression after 24 hrs by Western blot analysis; type: functional, cell-based; procedure, shortened: as §1
MV4-11 [4] = experiment: Cell cycle arrest in human MV4-11 cells assessed as accumulation at G2/M phase at 0.6 uM after 24 hrs by propidium iodide/RNase A staining based FACScalibur flow cytometry analysis (reference value: 10.58 %); type: functional
MV4-11 [5] = experiment: Cell cycel arrest in human MV4-11 cells assessed as decrease in CDK2 expression at 0.15 to 0.6 uM after 24 hrs by Western blot analysis; type: functional, cell-based; procedure, shortened: as §1
MV4-11 [6] = experiment: Induction of apoptosis in human MV4-11 cells assessed as decrease in c-kit expression after 24 hrs by Western blot analysis; type: functional, cell-based; procedure, shortened: as §1
MV4-11 [7] = experiment: Cell cycle arrest in human MV4-11 cells assessed as accumulation at S phase at 0.6 uM after 24 hrs by propidium iodide/RNase A staining based FACScalibur flow cytometry analysis (reference value: 29.92 %); type: functional
MV4-11 [8] = experiment: Cell cycle arrest in human MV4-11 cells assessed as accumulation at G0/G1 phase at 0.15 uM after 24 hrs by propidium iodide/RNase A staining based FACScalibur flow cytometry analysis (reference value: 50.04 %); type: functional
MV4-11 [9] = experiment: Cell cycle arrest in human MV4-11 cells assessed as accumulation at G2/M phase at 0.15 uM after 24 hrs by propidium iodide/RNase A staining based FACScalibur flow cytometry analysis (reference value: 10.58 %); type: functional
MV4-11 [10] = experiment: Cell cycle arrest in human MV4-11 cells assessed as accumulation at S phase at 0.3 uM after 24 hrs by propidium iodide/RNase A staining based FACScalibur flow cytometry analysis (reference value: 29.92 %); type: functional
MV4-11 [11] = experiment: Induction of apoptotic cell death in human MV4-11 cells at 0.3 uM after 24 hrs by DAPI-based TUNEL assay; type: functional
Procedure, shortened: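 MV4-11 cells held at 0.3 μM for 24 h, then processed with a one-step TUNEL kit. DNA counterstained with DAPI. Green apoptotic cells seen by fluorescence microscopy, excitation 450−500 nm, emission 515−565 nm.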

MV4-11 [12] = experiment: Cell cycle arrest in human MV4-11 cells assessed as accumulation at G0/G1 phase at 0.3 uM after 24 hrs by propidium iodide/RNase A staining based FACScalibur flow cytometry analysis (reference value: 50.04 %); type: functional
MV4-11 [13] = experiment: Cell cycle arrest in human MV4-11 cells assessed as accumulation at G0/G1 phase at 0.6 uM after 24 hrs by propidium iodide/RNase A staining based FACScalibur flow cytometry analysis (reference value: 50.04 %); type: functional
MV4-11 [14] = experiment: Cell cycle arrest in human MV4-11 cells assessed as accumulation at G2/M phase at 0.3 uM after 24 hrs by propidium iodide/RNase A staining based FACScalibur flow cytometry analysis (reference value: 10.58 %); type: functional
MV4-11 [15] = experiment: Cell cycle arrest in human MV4-11 cells assessed as accumulation at S phase at 0.15 uM after 24 hrs by propidium iodide/RNase A staining based FACScalibur flow cytometry analysis (reference value: 29.92 %); type: functional

SMILES	IC50 (HL-60) [µM]	IC50 (MV4-11 [1]) [µM]	IC50 (K562) [µM]	IC50 (PBMC) [µM]	further results
CO[C@@H]1[C@H](N(C)c2ncc(-c3c[nH]c4ccc(Br)cc34)s2)C[C@H]2O[C@]1(C)n1c3ccccc3c3c4c(c5c6ccccc6n2c5c31)C(=O)NC4	> 10	0.41	> 10	> 10	
CO[C@@H]1[C@H](N(C)c2ncc(-c3c[nH]c4ccccc34)s2)C[C@H]2O[C@]1(C)n1c3ccccc3c3c4c(c5c6ccccc6n2c5c31)C(=O)NC4	> 10	0.4	> 10	> 10	
CO[C@@H]1[C@H](N(C)c2ncc(-c3c[nH]c4ccc(F)cc34)s2)C[C@H]2O[C@]1(C)n1c3ccccc3c3c4c(c5c6ccccc6n2c5c31)C(=O)NC4	> 10	0.51	> 10	> 10	
CO[C@@H]1[C@H](N(C)c2ncc(-c3c[nH]c4ccc(Cl)cc34)s2)C[C@H]2O[C@]1(C)n1c3ccccc3c3c4c(c5c6ccccc6n2c5c31)C(=O)NC4	> 10	0.42	> 10	> 10	
CO[C@@H]1[C@H](N(C)c2ncc(-c3c[nH]c4ccc(Cl)cc34)s2)C[C@H]2O[C@]1(C)n1c3ccccc3c3c4c(c5c6cc(Cl)ccc6n2c5c31)C(=O)NC4	> 10	0.59	> 10	> 10	
CO[C@@H]1[C@H](N(C)c2ncc(-c3c[nH]c4ccc(F)cc34)s2)C[C@H]2O[C@]1(C)n1c3ccccc3c3c4c(c5c6cc(Cl)ccc6n2c5c31)C(=O)NC4	> 10	0.32	> 10	> 10	Activity (MV4-11 [2]): Dose-dependent effect; Activity (MV4-11 [3]): Dose-dependent effect; Activity (MV4-11 [4]): 0.45%; Activity (MV4-11 [5]): Active; Activity (MV4-11 [6]): Dose-dependent effect; Activity (MV4-11 [7]): 10.18%; Activity (MV4-11 [8]): 60.59%; Activity (MV4-11 [9]): 10.04%; Activity (MV4-11 [10]): 9.23%; Activity (MV4-11 [11]): Active; Activity (MV4-11 [12]): 72.68%; Activity (MV4-11 [13]): 87.75%; Activity (MV4-11 [14]): 6.6%; Activity (MV4-11 [15]): 20.19%
CO[C@@H]1[C@H](N(C)c2ncc(-c3c[nH]c4ccc(F)cc34)s2)C[C@H]2O[C@]1(C)n1c3ccccc3c3c4c(c5c6cc(Br)ccc6n2c5c31)C(=O)NC4	> 10	0.96	> 10	> 10	
COc1ccc2[nH]cc(-c3cnc(N(C)[C@@H]4C[C@H]5O[C@@](C)([C@@H]4OC)n4c6ccccc6c6c7c(c8c9cc(Cl)ccc9n5c8c64)C(=O)NC7)s3)c2c1	> 10	0.44	> 10	> 10	
COc1ccc2[nH]cc(-c3cnc(N(C)[C@@H]4C[C@H]5O[C@@](C)([C@@H]4OC)n4c6ccccc6c6c7c(c8c9cc(Br)ccc9n5c8c64)C(=O)NC7)s3)c2c1	> 10	0.51	> 10	> 10	
CO[C@@H]1[C@H](N(C)c2ncc(-c3c[nH]c4ccccc34)s2)C[C@H]2O[C@]1(C)n1c3ccccc3c3c4c(c5c6cc(Br)ccc6n2c5c31)C(=O)NC4	> 10	0.36	> 10	> 10	

Now from value to compound, other results behind:

IC50 (HL-60) [µM]	IC50 (MV4-11 [1]) [µM]	IC50 (K562) [µM]	SMILES	IC50 (PBMC) [µM]	further results
> 10	0.7	> 10	CO[C@@H]1[C@H](N(C)c2ncc(-c3c[nH]c4ccc(Cl)cc34)s2)C[C@H]2O[C@]1(C)n1c3ccccc3c3c4c(c5c6cc(Br)ccc6n2c5c31)C(=O)NC4	> 10	
> 10	0.36	> 10	COc1ccc2[nH]cc(-c3cnc(N(C)[C@@H]4C[C@H]5O[C@@](C)([C@@H]4OC)n4c6ccccc6c6c7c(c8c9ccccc9n5c8c64)C(=O)NC7)s3)c2c1	> 10	
> 10	0.56	> 10	CO[C@@H]1[C@H](N(C)c2ncc(-c3c[nH]c4ccccc34)s2)C[C@H]2O[C@]1(C)n1c3ccccc3c3c4c(c5c6cc(Cl)ccc6n2c5c31)C(=O)NC4	> 10	
> 10	0.43	> 10	CO[C@@H]1[C@H](N(C)c2ncc(-c3c[nH]c4ccc(Br)cc34)s2)C[C@H]2O[C@]1(C)n1c3ccccc3c3c4c(c5c6cc(Cl)ccc6n2c5c31)C(=O)NC4	> 10	
> 10	0.39	> 10	CO[C@@H]1[C@H](N(C)c2ncc(-c3c[nH]c4ccc(Br)cc34)s2)C[C@H]2O[C@]1(C)n1c3ccccc3c3c4c(c5c6cc(Br)ccc6n2c5c31)C(=O)NC4	> 10	
